# Test results from ChEMBL document CHEMBL1130215, “7-alkylidenecephalosporin esters as inhibitors of human leukocyte elastase” (J Med Chem, 1997).
# Target: T1, Neutrophil elastase (Homo sapiens, UniProt P08246)
# T1 sequence (P08246 whole entry): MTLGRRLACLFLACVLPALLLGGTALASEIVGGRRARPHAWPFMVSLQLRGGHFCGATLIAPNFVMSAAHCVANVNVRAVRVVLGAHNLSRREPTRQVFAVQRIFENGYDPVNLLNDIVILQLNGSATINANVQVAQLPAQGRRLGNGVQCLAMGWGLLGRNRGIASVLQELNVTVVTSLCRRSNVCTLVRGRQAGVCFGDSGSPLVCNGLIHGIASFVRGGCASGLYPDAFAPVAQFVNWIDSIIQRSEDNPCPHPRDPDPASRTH
# Experiment: Inhibition of human leukocyte elastase
# In short: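 Enzyme preincubated 4 min with inhibitor (DMSO stock, 1 mg/mL, diluted in DMSO when needed) in 0.1 M Tris-NaCl buffer pH 7.5 with NaN3. Aliquot then added to N-(methoxysuccinyl)-Ala-Ala-Pro-Val 4-nitroanilide substrate in buffer. Residual hydrolysis rate read at 410 nm for 2 min at 1 s intervals; IC50 taken from varied inhibitor volumes.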
row,SMILES,IC50 [µM]
1,CC(=O)OCC1=C(C(=O)OC(c2ccccc2)c2ccccc2)N2C(=O)/C(=C/c3ccccn3)C2SC1 (stereo not drawn),> 10
2,CC(=O)OCC1=C(C(=O)OC(c2ccccc2)c2ccccc2)N2C(=O)/C(=C\Br)C2SC1 (stereo not drawn),0.39
3,CC(=O)OCC1=C(C(=O)OC(c2ccccc2)c2ccccc2)N2C(=O)/C(=C/c3ccccc3)C2S(=O)(=O)C1 (stereo not drawn),8.9
4,CC(=O)OCC1=C(C(=O)OC(c2ccccc2)c2ccccc2)N2C(=O)C(=C=CC(C)(C)C)C2SC1 (stereo not drawn),> 10
5,CC(=O)OCC1=C(C(=O)OC(c2ccccc2)c2ccccc2)N2C(=O)/C(=C/C=O)C2SC1 (stereo not drawn),13.9
6,CO[C@H]1C(=O)N2C(C(=O)OC(c3ccccc3)c3ccccc3)=C(COC(C)=O)CSC12 (stereo partly drawn),5.35
7,CON(C)C(=O)/C=C1/C(=O)N2C(C(=O)OC(c3ccccc3)c3ccccc3)=C(COC(C)=O)CS(=O)(=O)C12 (stereo not drawn),> 10
8,CC(=O)OCC1=C(C(=O)OC(c2ccccc2)c2ccccc2)N2C(=O)/C(=C/CO)C2SC1 (stereo not drawn),> 10
9,CC(=O)OCC1=C(C(=O)OC(c2ccccc2)c2ccccc2)N2C(=O)C(=C=CC(C)(C)C)C2S(=O)(=O)C1 (stereo not drawn),10.5
10,CC(=O)OCC1=C(C(=O)OC(c2ccccc2)c2ccccc2)N2C(=O)/C(=C/C#N)C2S(=O)(=O)C1 (stereo not drawn),0.49
11,CC(=O)OCC1=C(C(=O)OC(c2ccccc2)c2ccccc2)N2C(=O)C(=C(Cl)Cl)C2SC1 (stereo not drawn),6.41
12,CC(=O)OCC1=C(C(=O)OC(c2ccccc2)c2ccccc2)N2C(=O)CC2SC1 (stereo not drawn),> 10
13,CC(=O)OCC1=C(C(=O)OC(c2ccccc2)c2ccccc2)N2C(=O)[C@@H](N)C2SC1 (stereo partly drawn),> 10
14,COC(=O)/C(Br)=C1/C(=O)N2C(C(=O)OC(c3ccccc3)c3ccccc3)=C(COC(C)=O)CSC12 (stereo not drawn),0.21
15,CO[C@H]1C(=O)N2C(C(=O)OC(c3ccccc3)c3ccccc3)=C(COC(C)=O)CS(=O)(=O)C12 (stereo partly drawn),0.28
16,COC(=O)/C=C1/C(=O)N2C(C(=O)OC(c3ccccc3)c3ccccc3)=C(COC(C)=O)CS(=O)(=O)C12 (stereo not drawn),8.9
17,CC(=O)OCC1=C(C(=O)OC(c2ccccc2)c2ccccc2)N2C(=O)/C(=C\c3ccccc3)C2SC1 (stereo not drawn),> 10
18,CC(=O)OCC1=C(C(=O)OC(c2ccccc2)c2ccccc2)N2C(=O)[C@H](I)C2SC1 (stereo partly drawn),1.18
19,CC(=O)OCC1=C(C(=O)OC(c2ccccc2)c2ccccc2)N2C(=O)C(Br)(Br)C2SC1 (stereo not drawn),1.39
20,CC(=O)OCC1=C(C(=O)OC(c2ccccc2)c2ccccc2)N2C(=O)/C(=C/C(=O)OC(C)(C)C)C2S(=O)(=O)C1 (stereo not drawn),7.1
21,CC(=O)OCC1=C(C(=O)OC(c2ccccc2)c2ccccc2)N2C(=O)[C@H](Cl)C2SC1 (stereo partly drawn),6
22,CC(=O)OCC1=C(C(=O)OC(c2ccccc2)c2ccccc2)N2C(=O)/C(=C/C(=O)OC(C)(C)C)C2SC1 (stereo not drawn),> 10
23,CC(=O)OCC1=C(C(=O)OC(c2ccccc2)c2ccccc2)N2C(=O)/C(=C/c3ccccn3)C2S(=O)(=O)C1 (stereo not drawn),> 10
24,CC(=O)OCC1=C(C(=O)OC(c2ccccc2)c2ccccc2)N2C(=O)C(=C(Br)Br)C2S(=O)(=O)C1 (stereo not drawn),2.07

# Next, values leading:
row,IC50 [µM],SMILES
1,0.26,CC(=O)OCC1=C(C(=O)OC(c2ccccc2)c2ccccc2)N2C(=O)C(=C(Br)Br)C2SC1 (stereo not drawn)
2,> 10,CC(=O)OCC1=C(C(=O)OC(c2ccccc2)c2ccccc2)N2C(=O)C(=O)C2SC1 (stereo not drawn)
3,6,CC(=O)OCC1=C(C(=O)OC(c2ccccc2)c2ccccc2)N2C(=O)/C(=C\c3ccccc3)C2S(=O)(=O)C1 (stereo not drawn)
4,3.36,CC(=O)OCC1=C(C(=O)OC(c2ccccc2)c2ccccc2)N2C(=O)/C(=C\Br)C2S(=O)(=O)C1 (stereo not drawn)
5,5.4,CC(=O)OCC1=C(C(=O)OC(c2ccccc2)c2ccccc2)N2C(=O)C(=C=CBr)C2SC1 (stereo not drawn)
6,2.56,CC(=O)OCC1=C(C(=O)OC(c2ccccc2)c2ccccc2)N2C(=O)C(=C(Cl)Cl)C2S(=O)(=O)C1 (stereo not drawn)
7,2.6,COC(=O)/C=C1/C(=O)N2C(C(=O)OC(c3ccccc3)c3ccccc3)=C(COC(C)=O)CSC12 (stereo not drawn)
8,> 10,CC(=O)/C=C1/C(=O)N2C(C(=O)OC(c3ccccc3)c3ccccc3)=C(COC(C)=O)CS(=O)(=O)C12 (stereo not drawn)
9,13.5,[2H]C(=C=C1C(=O)N2C(C(=O)OC(c3ccccc3)c3ccccc3)=C(COC(C)=O)CS(=O)(=O)C12)C(C)(C)C (stereo not drawn)
10,9,C=C=C1C(=O)N2C(C(=O)OC(c3ccccc3)c3ccccc3)=C(COC(C)=O)CSC12 (stereo not drawn)
11,> 10,CC(=O)OCC1=C(C(=O)OC(c2ccccc2)c2ccccc2)N2C(=O)/C(=C/c3ccccc3)C2SC1 (stereo not drawn)
12,4.27,CC(=O)/C=C1/C(=O)N2C(C(=O)OC(c3ccccc3)c3ccccc3)=C(COC(C)=O)CSC12 (stereo not drawn)
13,> 10,CC(=O)OCC1=C(C(=O)OC(c2ccccc2)c2ccccc2)N2C(=O)/C(=C/C#N)C2SC1 (stereo not drawn)
14,6.1,C=C=C1C(=O)N2C(C(=O)OC(c3ccccc3)c3ccccc3)=C(COC(C)=O)CS(=O)(=O)C12 (stereo not drawn)
